The source of these data is ChEMBL document CHEMBL1127445, “Structure-activity study of 5-substituted 1-carbobenzoxy-2-iminohydantoins as potential anticonvulsant agents” (J Med Chem, 1994).

Activity calls are given as the source filed them. The rule behind the calls is not given here. Bounds are passed on as bounds.

Data set [1] has as its system Mus musculus. As to the kind of experiment: Tested for the ability to protect against subcutaneous pentylenetetrazole seizure test; Activity at 300 mg/kg but ED50 can not be estimated. The data set is classed as functional, organism-based. Details: dose 300 mg/kg. Summed up: (§1)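 Male Swiss Webster mice (20–25 g) were dosed ip (10 mL/kg; saline or 1% CMC suspension), with ≥3 groups of 4–8 mice. At 0.5 h, pentylenetetrazole 85 mg/kg was given sc into the neck fold, and mice were watched for 30 min. Protection meant absence of clonic spasms lasting ≥5 s. ED50 is in mg/kg; doses went up to 300 mg/kg.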

The species entered for data set [2] is Mus musculus. As to the kind of experiment: Tested for the ability to protect against maximal electroshock seizure test. The data set is classed as functional. Summed up:
(§2)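 Adult male Swiss Webster mice (20–25 g) received drug ip (10 mL/kg) in normal saline or as a 1% CMC suspension. At least three dose groups of 4–8 mice were used, tested at 0.5 h. Maximal electroshock used a 50 mA current. ED50 is in mg/kg; time of peak effect was not determined; doses went up to 300 mg/kg.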
(In general: Protection in the maximal electroshock model is a classic sign of anticonvulsant action.)

Data set [3] deals with Mus musculus. The experiment in a line: Tested for the ability to protect against maximal electroshock seizure test; NA= Not active up to 300 mg/kg. Details: dose 300 mg/kg. The data set is classed as functional, organism-based. Summed up:
as §2

Data set [4] concerns Mus musculus. As to the kind of experiment: Tested for the ability to protect against subcutaneous pentylenetetrazole seizure test. The class given is functional. To be noted: sc. Summed up: as §1
Data set [5] concerns Mus musculus. The experiment in a line: Tested for the ability to protect against maximal electroshock seizure test; Activity at 300 mg/kg, but ED50 cannot be estimated. The class given is functional, organism-based. Details: dose 300 mg/kg. Summed up: as §2
For data set [6], the system named is Mus musculus. The experiment in a line: Tested for the ability to protect against subcutaneous pentylenetetrazole seizure test; NA= Not active up to 300 mg/kg. The data set is classed as functional, organism-based. Details: dose 300 mg/kg. Summed up:
as §1

Data set [7] is described as follows: Protective index is the ratio between TD50 and ED50 values in subcutaneous pentylenetetrazole seizure test (scMET). The data set is classed as functional. Summed up:
(§3)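 Phase II quantification in mice was run by the NIH ADD Program. Compounds were given ip, and ED50 (mg/kg) was read at the time of peak effect. The protective index is TD50 (rotorod ataxia) divided by ED50 in the MES or scMET test.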

Data set [8] concerns Mus musculus. The experiment in a line: Intraperitoneal anticonvulsant activity in the maximal electroshock seizure test expressed as median effective dose in phase II trial in mice. To be noted: ip.
For data set [9], the system named is Mus musculus. As to the kind of experiment: Tested for the ability to protect against subcutaneous pentylenetetrazole seizure test; Previously tested. The class given is functional. To be noted: sc.
Data set [10] in a line: Protective index is the ratio between TD50 and ED50 values in maximal electroshock seizure test (MES). The data set is classed as functional. Summed up: as §3
The test system of data set [11] is Mus musculus. The experiment in a line: Tested for the ability to protect against subcutaneous pentylenetetrazole seizure test; Activity at 300 mg/kg but ED50 cannot be estimated. The data set is classed as functional, organism-based. Further details: dose 300 mg/kg. Summed up: as §1
The nature of data set [12]: Tested for median toxic dose in rotarod ataxia test for neurological toxicity in mice. The class given is organism-based. To be noted: mouse, in vivo. Summed up: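 Neurotoxicity was measured in mice by the NIH ADD Program using the rotorod ataxia test. Drug was given ip, and the median toxic dose (mg/kg) was measured at the time of peak deficit.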
The test system of data set [13] is Mus musculus. As to the kind of experiment: Anticonvulsant activity of the substance upon subcutaneous administration in pentylenetetrazole seizure test in mice. The class given is functional. To be noted: ip, in the assay text read “upon intraperitoneal administration” for “upon subcutaneous administration”. Summed up:
as §3

In data set [14] the test system is Mus musculus. The experiment in a line: Anticonvulsant activity of the substance upon subcutaneous administration in pentylenetetrazole seizure test in mice; NA= Not active. The class given is functional, organism-based.
For data set [15], the system named is Mus musculus. The experiment in a line: Anticonvulsant activity in the in the subcutaneous pentylenetetrazole seizure test in the mice. The data set is classed as functional. Conditions: sc. Summed up:
as §3

A word on the ED50: it is the dose at which the effect has come halfway, by size or by number of responders. With `CCCC[C@H]1C(=O)N=C(N)N1C(=O)OCc1ccccc1`, the ED50 entry in [1] was “Activity”; in [2] it was over 1000 mg/kg.
In the case of `CCC[C@@H]1C(=O)N=C(N)N1C(=O)OCc1ccccc1`, the ED50 entry in [3] is “inactive”. This compound had a 50% effective dose (ED50) in data set [4] of 374 mg/kg.
Turning to `NC1=NC(=O)CN1C(=O)OCc1ccccc1`, in [5], the ED50 result is “Activity”. Also, the ED50 result in [6] is “inactive”.
For the compound `CC1(C)C(=O)N=C(N)N1C(=O)OCc1ccccc1`, the ED50 in data set [2] is 228 mg/kg. Also, the ED50 result in data set [6] was “inactive”.
For the compound `CSCC[C@H]1C(=O)N=C(N)N1C(=O)OCc1ccccc1`, the ED50 result in [3] and in data set [6] was “inactive” each time.
For the compound `NC1=NC(=O)[C@H](CSCc2ccccc2)N1C(=O)OCc1ccccc1`, the ED50 result in [3] and in [6] was “inactive” throughout.
Consider `CC(C)C[C@H]1C(=O)N=C(N)N1C(=O)OCc1ccccc1`, for which the figures for the PI in data set [7] and in data set [10] were 2.5 and 3.5, respectively. For the same compound, the ED50 in [8] was 98.6 mg/kg; in data set [9], 141 mg/kg.
In turn, `C[C@H]1C(=O)N=C(N)N1C(=O)OCc1ccccc1` gave an ED50 in data set [2] of 171 mg/kg. The ED50 entry in data set [6] was “inactive”.
Consider `NC1=NC(=O)[C@H](Cc2c[nH]c3ccccc23)N1C(=O)OCc1ccccc1`, for which the ED50 entry in [11] is reported as “Activity”. For the same compound, in data set [3], the ED50 result is “inactive”.
In general, TD50 refers to the 50% point of the dose-response relation for the toxic effect studied. Turning to `CCC[C@H]1C(=O)N=C(N)N1C(=O)OCc1ccccc1`, the PI in data set [7] worked out at 1.3; in [10], 2.3. The TD50 in data set [12] was 188 mg/kg. The ED50 in [8] was determined as 80.2 mg/kg; in data set [4], 141 mg/kg; in data set [2], 53.3 mg/kg; in data set [13] it was 141 mg/kg.
On to `O=C1NC(=O)C(c2ccccc2)(c2ccccc2)N1`, for which the ED50 entry in data set [14] is “inactive”.
As for `C=CC[C@H]1C(=O)N=C(N)N1C(=O)OCc1ccccc1`, the ED50 in data set [4] was 193 mg/kg; in data set [2], 53.3 mg/kg.
With `CC(C)[C@H]1C(=O)N=C(N)N1C(=O)OCc1ccccc1`, the values for the ED50 result in [1] and in [2] were “Activity” and 51.9 mg/kg, respectively.
In the case of `CCC(C)[C@H]1C(=O)N=C(N)N1C(=O)OCc1ccccc1` (stereo partly drawn), the results for the ED50 in data set [4] and in data set [2] were 176 mg/kg and 74.4 mg/kg, respectively.
For the compound `NC(=O)CC[C@H]1C(=O)N=C(N)N1C(=O)OCc1ccccc1`, the ED50 entry in [3] and in data set [6] was “inactive” throughout.
In the case of `NC1=NC(=O)[C@H](Cc2ccccc2)N1C(=O)OCc1ccccc1`, the ED50 entry in data set [3] was “inactive”. For the same compound, the ED50 in [9] is over 1000 mg/kg.
As to `CC[C@H]1C(=O)N=C(N)N1C(=O)OCc1ccccc1`, the ED50 in [15] is under 500 mg/kg; in data set [8] it was 99.5 mg/kg; in data set [4], 223 mg/kg; in data set [2], 69.2 mg/kg. The TD50 in [12] is under 500 mg/kg.
